How the values were obtained:
Format in all cases: ADME, organism-based
Homo sapiens [1] = test: Half life in chronic hepatitis B virus infected patient assessed as (1-((2-amino-9H-purin-9-yl)methyl)cyclopropoxy)me at 30 mg, po administered as single dose by LC-MS analysis; details: in vivo
Procedure, shortened: (§1)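 CHB patients given LB80380 orally once daily for 4 weeks. Plasma was sampled on day 1 and at steady state (weeks 2–4), predose and 0.5, 1, 2, 3, 4, 6, 8 and 24 h postdose. LB80331 was measured by validated LC-MS/MS (LLOQ 5 ng/ml). Terminal-phase apparent t1/2 came from noncompartmental analysis and was flagged if extrapolated AUC exceeded 20% of AUC0-24.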

Homo sapiens [2] = test: Cmax in chronic hepatitis B virus infected patient assessed as (1-((2-amino-9H-purin-9-yl)methyl)cyclopropoxy)me at 240 mg, po qd for 4 weeks by LC-MS analysis; set-up: dose 240 mg, route oral; details: in vivo, 672 h
Procedure, shortened: (§2)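 CHB patients, oral once daily for 4 weeks. Plasma sampled at steady state (weeks 2–4), predose and at 0.5, 1, 2, 3, 4, 6, 8 and 24 h postdose. LB80331 measured by validated LC-MS/MS (LLOQ 5 ng/ml) after protein precipitation with a stable-isotope internal standard. Cmax by noncompartmental analysis.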

Homo sapiens [3] = test: Tmax in chronic hepatitis B virus infected patient assessed as (1-((2-amino-9H-purin-9-yl)methyl)cyclopropoxy)me at 240 mg, po qd for 4 weeks by LC-MS analysis; details: in vivo, 672 h
Procedure, shortened: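 Daily oral LB80380 was given to CHB patients over 4 weeks. Blood was drawn on day 1 and at steady state (weeks 2–4), predose and 0.5–24 h postdose. Plasma LB80331 (LLOQ 5 ng/ml) and LB80317 (LLOQ 10 ng/ml) were measured by LC-MS/MS after protein-precipitation extraction. Tmax was taken by noncompartmental analysis.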

Homo sapiens [4] = test: Half life in chronic hepatitis B virus infected patient assessed as (1-((2-amino-9H-purin-9-yl)methyl)cyclopropoxy)me at 120 mg, po qd for 4 weeks by LC-MS analysis; details: in vivo, 672 h; procedure, shortened: as §1
Homo sapiens [5] = test: Cmax in chronic hepatitis B virus infected patient assessed as (1-((2-amino-9H-purin-9-yl)methyl)cyclopropoxy)me at 30 mg, po qd for 4 weeks by LC-MS analysis; set-up: dose 30 mg, route oral; details: in vivo, 672 h; procedure, shortened: as §2
Liver [6] = test: Tmax in CD-1 mouse liver assessed as (1-((2-amino-9H-purin-9-yl)methyl)cyclopropoxy)me at 30 mg/kg, po administered as single dose by LC-MS analysis; set-up: dose 30 mg/kg, route oral; details: in vivo
Procedure, shortened: (§3)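 Male CD-1 mice received 30 mg/kg orally in 100% PEG 400. Plasma and snap-frozen liver were taken from 3 mice per time point at 1, 2, 4, 6, 10, 24 and 36 h. Samples were extracted with perchloric acid and neutralized with ammonium bicarbonate. Free LB80331/LB80317 was measured directly by LC-MS/MS; total, including di- and triphosphates, was measured after calf intestinal phosphatase treatment.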

Homo sapiens [7] = test: Oral clearance in chronic hepatitis B virus infected patient assessed as (1-((2-amino-9H-purin-9-yl)methyl)cyclopropoxy)me at 240 mg, po administered as single dose by LC-MS analysis; details: in vivo
Procedure, shortened: (§4)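 Oral LB80380 was given once daily for 4 weeks to CHB patients. Plasma LB80331 was quantified by validated LC-MS/MS after protein precipitation, with stable-isotope internal standard, at baseline and steady state (weeks 2–4), 0–24 h postdose. Noncompartmental CL/F was calculated as dose (adjusted for LB80380/LB80331 molecular weights) divided by AUC (AUC0-∞ single dose; AUC0-24 steady state).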

Homo sapiens [8] = test: Cmax in chronic hepatitis B virus infected patient assessed as (1-((2-amino-9H-purin-9-yl)methyl)cyclopropoxy)me at 30 mg, po administered as single dose by LC-MS analysis; set-up: dose 30 mg, route oral; details: in vivo
Procedure, shortened: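 CHB patients (HBsAg/HBeAg positive), six per dose cohort, given a first oral dose on day 1. Plasma sampled at baseline. Analysis by validated LC-MS/MS after protein precipitation with a stable-isotope internal standard; LLOQ 5 ng/ml for LB80331. Noncompartmental analysis gives Cmax and AUC0-∞.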

Liver [9] = test: AUC (0 to 36 hrs) in CD-1 mouse liver assessed as (1-((2-amino-9H-purin-9-yl)methyl)cyclopropoxy)me at 30 mg/kg, po administered as single dose by LC-MS analysis; set-up: time < 36 hr, dose 30 mg/kg, route oral; details: in vivo
Procedure, shortened: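 Male CD-1 mice given a single oral dose in 100% PEG 400. Samples extracted with perchloric acid and neutralized with ammonium bicarbonate. One aliquot assayed for the free analyte; the other treated with calf intestinal phosphatase to give the total including di-/triphosphates. Analysis by LC-MS/MS.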

Homo sapiens [10] = test: Oral clearance in chronic hepatitis B virus infected patient assessed as (1-((2-amino-9H-purin-9-yl)methyl)cyclopropoxy)me at 120 mg, po qd for 4 weeks by LC-MS analysis; details: in vivo, 672 h; procedure, shortened: as §4
Homo sapiens [11] = test: Half life in chronic hepatitis B virus infected patient assessed as (1-((2-amino-9H-purin-9-yl)methyl)cyclopropoxy)me at 240 mg, po qd for 4 weeks by LC-MS analysis; details: in vivo, 672 h; procedure, shortened: as §1
Homo sapiens [12] = test: Oral clearance in chronic hepatitis B virus infected patient assessed as (1-((2-amino-9H-purin-9-yl)methyl)cyclopropoxy)me at 120 mg, po administered as single dose by LC-MS analysis; details: in vivo; procedure, shortened: as §4
Plasma = test: Tmax in CD-1 mouse plasma assessed as (1-((2-amino-9H-purin-9-yl)methyl)cyclopropoxy)me at 30 mg/kg, po administered as single dose by LC-MS analysis; set-up: dose 30 mg/kg, route oral; details: in vivo; procedure, shortened: as §3
Homo sapiens [13] = test: Tmax in fasted healthy human assessed as (1-((2-amino-9H-purin-9-yl)methyl)cyclopropoxy)me assessed as (1-((2-amino-9H-purin-9-yl)methyl)cyclopropoxy)me at 60 mg, po administered as single dose by LC-MS analysis; details: in vivo
Procedure, shortened: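 Healthy subjects received a single oral 60-mg dose after a high-fat breakfast or after an overnight fast. Plasma LB80331 was assayed by validated LC-MS/MS (LLOQ 5 ng/ml; intra- and interassay precision and accuracy <10%). Tmax was obtained by noncompartmental analysis.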

t1/2 (Homo sapiens [1]): 2.5 h | Cmax (Homo sapiens [2]): 1.164 µg/mL | Tmax (Homo sapiens [3]): 2 h | t1/2 (Homo sapiens [4]): 3.1 h | Cmax (Homo sapiens [5]): 0.192 µg/mL | Tmax (Liver [6]): 1 h | CL/F (Homo sapiens [7]): 363 mL/min | Cmax (Homo sapiens [8]): 0.2 µg/mL | AUC (Liver [9]): 102 µM·h | CL/F (Homo sapiens [10]): 304 mL/min | t1/2 (Homo sapiens [11]): 3.3 h | CL/F (Homo sapiens [12]): 273 mL/min | Tmax (Plasma): 1 h | Tmax (Homo sapiens [13]): 1.5 h
Compound: Nc1ncc2ncn(CC3(OCP(=O)(O)O)CC3)c2n1 [BESIFOVIR]

— ChEMBL document CHEMBL1649179, “Pharmacokinetics of LB80331 and LB80317 following oral administration of LB80380, a new antiviral agent for chronic hepatitis B (CHB), in healthy adult subjects, CHB patients, and mice” (Antimicrob Agents Chemother, 2009)
